# Measured values as given in ChEMBL document CHEMBL2384906, “Biological activity, design, synthesis and structure activity relationship of some novel derivatives of curcumin containing sulfonamides” (Eur J Med Chem, 2013).
# Activity calls are given as the source filed them. The calls are words filed in the database; no cut-off is given here.
# Key:
# Aspergillus niger [1] = test: Antifungal activity against Aspergillus niger MTCC 1108 after 48 hrs; type: functional
# Curvularia lunata [2] = test: Antifungal activity against Curvularia lunata MTCC 581 assessed as zone of inhibition at 20 uM after 48 hrs by disc diffusion method; type: functional
# How it was run: (§1)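 Spores from 4-day potato dextrose agar cultures, suspended in sterile water at 1.5 × 10⁵ CFU/mL. 0.2 mL was spread on potato dextrose agar. 5 mm filter-paper discs soaked with test compound were laid on the lawn. Incubation was 48 h at 28 °C, then the inhibition zone was measured in mm. Fluconazole was the positive control and acetone the negative control.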
# Escherichia coli [3] = test: Antimicrobial activity against Escherichia coli ATCC 35218 assessed as diameter of inhibition zone at 80 uM after 24 hrs by Kirby -Baur disc diffusion method; type: functional
# How it was run: (§2)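 Kirby-Bauer disc diffusion was used. Acetone stocks (160 µM) were serially doubled down to 80, 40 and 20 µM. 4 µL of each went onto 5 mm sterile paper discs, which were dried 30 min at 50 °C. Inoculum was 1.5 × 10⁸ CFU/mL diluted to 3 × 10² CFU/mL, and 50 µL was spread on Mueller-Hinton agar. After 24 h at 37 °C the inhibition-zone diameter was measured. Ciprofloxacin served as positive control.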
# Pseudomonas aeruginosa [4] = test: Antimicrobial activity against Pseudomonas aeruginosa ATCC 15499 assessed as diameter of inhibition zone at 80 uM after 24 hrs by Kirby -Baur disc diffusion method; type: functional; how it was run: as §2
# HeLa = test: Cytotoxicity against human HeLa cells after 24 hrs by MTT assay; type: functional, cell-based
# How it was run: (§3)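 The MTT assay seeded 5 × 10⁴ cells per well and grew them 24 h in RPMI 1640 with compound at 2.5–200 µM. Medium without cells was the blank and adriamycin the positive control. MTT was added for 4 h at 37 °C, formazan was solubilised, and absorbance was read at 570 nm. IC50 is the concentration that cuts viability 50% against untreated cells.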
# Salmonella typhi [5] = test: Antimicrobial activity against Salmonella typhi ATCC 23564 assessed as diameter of inhibition zone at 80 uM after 24 hrs by Kirby -Baur disc diffusion method; type: functional, Salmonella enterica subsp. enterica serovar Typhi; settings: for diameter of the inhibition zone (DIZ): Salmonella enterica subsp. enterica serovar Typhi
# Bacillus cereus [6] = test: Antimicrobial activity against Bacillus cereus MTCC 7350 assessed as diameter of inhibition zone at 80 uM after 24 hrs by Kirby -Baur disc diffusion method; type: functional; how it was run: as §2
# Salmonella typhi [7] = test: Antimicrobial activity against Salmonella typhi ATCC 23564 after 24 hrs by broth micro serial dilution method; type: functional, Salmonella enterica subsp. enterica serovar Typhi
# Aspergillus niger [8] = test: Antifungal activity against Aspergillus niger MTCC 1108 assessed as zone of inhibition at 80 uM after 48 hrs by disc diffusion method; type: functional; how it was run: as §1
# HCT-116 = test: Cytotoxicity against human HCT116 cells after 24 hrs by MTT assay; type: functional, cell-based; how it was run: as §3
# Bacillus cereus [9] = test: Antimicrobial activity against Bacillus cereus MTCC 7350 after 24 hrs by broth micro serial dilution method; type: functional
# How it was run: (§4)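 This was broth microdilution in autoclaved Mueller-Hinton broth. 150 µL of compound per well was serially diluted […], and 50 µL of test organism was added. Plates were incubated 24 h at 37 °C and optical density was read.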
# HepG2 = test: Cytotoxicity against human HepG2 cells after 24 hrs by MTT assay; type: functional, cell-based; how it was run: as §3
# Curvularia lunata [10] = test: Antifungal activity against Curvularia lunata MTCC 581 assessed as zone of inhibition at 40 uM after 48 hrs by disc diffusion method; type: functional; how it was run: as §1
# Trichoderma viride [11] = test: Antifungal activity against Trichoderma viride MTCC 1107 assessed as zone of inhibition at 20 uM after 48 hrs by disc diffusion method; type: functional; how it was run: as §1
# Salmonella typhi [12] = test: Antimicrobial activity against Salmonella typhi ATCC 23564 assessed as diameter of inhibition zone at 40 uM after 24 hrs by Kirby -Baur disc diffusion method; type: functional; settings: Salmonella enterica subsp. enterica serovar Typhi
# Aspergillus flavus [13] = test: Antifungal activity against Aspergillus flavus MTCC 1021 assessed as zone of inhibition at 80 uM after 48 hrs by disc diffusion method; type: functional; how it was run: as §1
# Staphylococcus aureus [14] = test: Antimicrobial activity against Staphylococcus aureus ATCC 11632 assessed as diameter of inhibition zone at 80 uM after 24 hrs by Kirby -Baur disc diffusion method; type: functional; how it was run: as §2
# QG-56 = test: Cytotoxicity against human QG56 cells after 24 hrs by MTT assay; type: functional, cell-based; how it was run: as §3
# Trichoderma viride [15] = test: Antifungal activity against Trichoderma viride MTCC 1107 after 48 hrs; type: functional; settings: MTCC 1107, 48 h
# Salmonella typhi [16] = test: Antimicrobial activity against Salmonella typhi ATCC 23564 assessed as diameter of inhibition zone at 20 uM after 24 hrs by Kirby -Baur disc diffusion method; type: functional; settings: Salmonella enterica subsp. enterica serovar Typhi
# Mus musculus = test: Antiinflammatory activity in mouse assessed as inhibition of carrageenan-induced increase in paw volume at 200 mg/kg administered 1 hr prior to carrageenan challenge measured after 3 hrs relative to control; type: functional
# How it was run: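 Mice were fasted 2 h and placed in groups of five. Controls received saline i.p. Phenylbutazone was given at 100 mg/kg i.p., curcumin at 200 mg/kg i.p., and derivatives at 200 mg/kg. After 1 h, 0.1 mL of 1% carrageenan in saline was injected subplantar into the right hind paw. Paw volume was followed by plethysmometer for 3 h, and % inhibition was calculated as (Vc − Vt)/Vc × 100.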
# Curvularia lunata [17] = test: Antifungal activity against Curvularia lunata MTCC 581 assessed as zone of inhibition at 80 uM after 48 hrs by disc diffusion method; type: functional; settings: MTCC 581, 48 h, read-out: IZ; how it was run: as §1
# Pseudomonas aeruginosa [18] = test: Antimicrobial activity against Pseudomonas aeruginosa ATCC 15499 after 24 hrs by broth micro serial dilution method; type: functional; how it was run: as §4
# Curvularia lunata [19] = test: Antifungal activity against Curvularia lunata MTCC 581 after 48 hrs; type: functional; settings: MTCC 581, 48 h
# Trichoderma viride [20] = test: Antifungal activity against Trichoderma viride MTCC 1107 assessed as zone of inhibition at 80 uM after 48 hrs by disc diffusion method; type: functional; settings: MTCC 1107, 48 h, read-out: IZ; how it was run: as §1
# Aspergillus flavus [21] = test: Antifungal activity against Aspergillus flavus MTCC 1021 after 48 hrs; type: functional
# Escherichia coli [22] = test: Antimicrobial activity against Escherichia coli ATCC 35218 after 24 hrs by broth micro serial dilution method; type: functional; how it was run: as §4
# Staphylococcus aureus [23] = test: Antimicrobial activity against Staphylococcus aureus ATCC 11632 after 24 hrs by broth micro serial dilution method; type: functional; how it was run: as §4
# Trichoderma viride [24] = test: Antifungal activity against Trichoderma viride MTCC 1107 assessed as zone of inhibition at 40 uM after 48 hrs by disc diffusion method; type: functional; how it was run: as §1
# [25] = Salmonella enterica, ATCC 23564, 24 h
smiles,measurement,setting,value
COc1cc(/C=C/c2noc(/C=C/c3ccc(O)c(OC)c3)c2/N=N/c2ccc(S(N)(=O)=O)cc2)ccc1O,MIC,Aspergillus niger [1],inactive
same,inhibition zone (IZ),Curvularia lunata [2],inactive
same,diameter of the inhibition zone (DIZ),Escherichia coli [3],inactive
same,diameter of the inhibition zone (DIZ),Pseudomonas aeruginosa [4],inactive
same,IC50,HeLa,Not Active
same,zone of inhibition at 80 µM,"Salmonella typhi [5]; Salmonella enterica, ATCC 23564, 24 h, read-out: DIZ",11 mm
same,diameter of the inhibition zone (DIZ),Bacillus cereus [6],inactive
same,MIC,Salmonella typhi [7]; [25],> 80 µM
same,inhibition zone (IZ),Aspergillus niger [8],inactive
same,IC50,HCT-116,Not Active
same,MIC,Bacillus cereus [9],inactive
same,IC50,HepG2,Not Active
same,inhibition zone (IZ),Curvularia lunata [10],inactive
same,inhibition zone (IZ),Trichoderma viride [11],inactive
same,diameter of the inhibition zone (DIZ),Salmonella typhi [12],inactive
same,inhibition zone (IZ),Aspergillus flavus [13],inactive
same,diameter of the inhibition zone (DIZ),Staphylococcus aureus [14],inactive
same,IC50,QG-56,Not Active
same,MIC,Trichoderma viride [15],> 80 µM
same,diameter of the inhibition zone (DIZ),Salmonella typhi [16],inactive
same,inhibition in vivo at 200 mg/kg,Mus musculus,24.1%
same,zone of inhibition at 80 µM,Curvularia lunata [17],9 mm
same,MIC,Pseudomonas aeruginosa [18],inactive
same,MIC,Curvularia lunata [19],> 80 µM
same,zone of inhibition at 80 µM,Trichoderma viride [20],11 mm
same,MIC,Aspergillus flavus [21],inactive
same,MIC,Escherichia coli [22],inactive
same,MIC,Staphylococcus aureus [23],inactive
same,inhibition zone (IZ),Trichoderma viride [24],inactive
Nc1ccc(S(=O)(=O)Nc2ccccn2)cc1 [SULFAPYRIDINE],diameter of the inhibition zone (DIZ),Escherichia coli [3],inactive
same,diameter of the inhibition zone (DIZ),Pseudomonas aeruginosa [4],inactive
same,diameter of the inhibition zone (DIZ),Salmonella typhi [5],inactive
same,diameter of the inhibition zone (DIZ),Bacillus cereus [6],inactive
same,MIC,Salmonella typhi [7]; Salmonella enterica subsp. enterica serovar Typhi,inactive
same,MIC,Bacillus cereus [9],inactive
same,diameter of the inhibition zone (DIZ),Staphylococcus aureus [14],inactive
same,MIC,Pseudomonas aeruginosa [18],inactive
same,MIC,"Escherichia coli [22]; ATCC 35218, 24 h",> 160 µM
same,MIC,Staphylococcus aureus [23],inactive
COc1ccc(NS(=O)(=O)c2ccc(N)cc2)nn1 [SULFAMETHOXYPYRIDAZINE],diameter of the inhibition zone (DIZ),Escherichia coli [3],inactive
same,diameter of the inhibition zone (DIZ),Pseudomonas aeruginosa [4],inactive
same,diameter of the inhibition zone (DIZ),Salmonella typhi [5],inactive
same,diameter of the inhibition zone (DIZ),Bacillus cereus [6],inactive
same,MIC,Salmonella typhi [7]; [25],> 160 µM
same,MIC,"Bacillus cereus [9]; MTCC 7350, 24 h",> 160 µM
same,diameter of the inhibition zone (DIZ),Staphylococcus aureus [14],inactive
same,MIC,"Pseudomonas aeruginosa [18]; ATCC 15499, 24 h",> 160 µM
same,MIC,"Escherichia coli [22]; ATCC 35218, 24 h",> 160 µM
same,MIC,"Staphylococcus aureus [23]; ATCC 11632, 24 h",> 80 µM
Cc1cc(C)nc(NS(=O)(=O)c2ccc(N)cc2)n1 [SULFAMETHAZINE],diameter of the inhibition zone (DIZ),Escherichia coli [3],inactive
same,diameter of the inhibition zone (DIZ),Pseudomonas aeruginosa [4],inactive
same,diameter of the inhibition zone (DIZ),Salmonella typhi [5],inactive
same,diameter of the inhibition zone (DIZ),Bacillus cereus [6],inactive
same,MIC,Salmonella typhi [7]; [25],> 160 µM
same,MIC,Bacillus cereus [9],inactive
same,diameter of the inhibition zone (DIZ),Staphylococcus aureus [14],inactive
same,MIC,Pseudomonas aeruginosa [18],inactive
same,MIC,"Escherichia coli [22]; ATCC 35218, 24 h",> 160 µM
same,MIC,Staphylococcus aureus [23],inactive
Cc1cc(NS(=O)(=O)c2ccc(N)cc2)no1 [SULFAMETHOXAZOLE],diameter of the inhibition zone (DIZ),Escherichia coli [3],inactive
same,diameter of the inhibition zone (DIZ),Pseudomonas aeruginosa [4],inactive
same,diameter of the inhibition zone (DIZ),Salmonella typhi [5],inactive
same,diameter of the inhibition zone (DIZ),Bacillus cereus [6],inactive
same,MIC,Salmonella typhi [7]; [25],> 160 µM
same,MIC,Bacillus cereus [9],inactive
same,diameter of the inhibition zone (DIZ),Staphylococcus aureus [14],inactive
same,MIC,Pseudomonas aeruginosa [18],inactive
same,MIC,"Escherichia coli [22]; ATCC 35218, 24 h",> 160 µM
same,MIC,"Staphylococcus aureus [23]; ATCC 11632, 24 h",> 160 µM
